{"data": "Measurements gathered from unrelated publications", "HTR2A": "5-hydroxytryptamine receptor 2A (HTR2A, Homo sapiens, UniProt P28223)", "PFF0160c": "Dihydroorotate dehydrogenase (quinone), mitochondrial (PFF0160c, Plasmodium falciparum, UniProt Q08210)", "note": "Lines come from different studies, so protocols differ."}
{"Compound": "COC(=O)c1cc(N(C)C(=O)c2ccn3ncc(-c4ccc(C(=O)O)cc4)c3c2)ccc1Cl", "target": "Serine/threonine-protein kinase WNK1 (WNK1, Homo sapiens, UniProt Q9H4A3)", "effect on": "enzyme activity", "mode": "inhibitor", "IC50 [µM]": "> 30"}
{"Compound": "COc1ccc(COCCN(C)C(C)Cc2ccc(O)cc2)cc1 (stereo not shown)", "target": "HTR2A", "effect on": "calcium signal", "mode": "antagonist", "IC50 [µM]": 16.9}
{"Compound": "Cn1nc2c(=O)n(C3CC3)cnc2c1[C@](O)(c1ccc(C(F)(F)F)c(C#N)c1)C(F)(F)F", "target": "PFF0160c", "effect on": "enzyme activity", "mode": "inhibitor", "IC50 [µM]": 0.0126}
{"Compound": "Cc1nc(Nc2ccc(CC(=O)O)cc2)nc(Nc2ccc(F)c(C(F)(F)F)c2)c1C", "target": "cGMP-specific 3',5'-cyclic phosphodiesterase (PDE5A, Homo sapiens, UniProt O76074)", "effect on": "enzyme activity", "mode": "inhibitor", "technique": "FP", "IC50 [µM]": "~1.5"}
{"Compound": "Cn1nccc1[C@]1(CNC(=O)c2ccc(F)c(F)c2-c2ccc(C(F)(F)F)cc2)NC(=O)NC1=O", "target": "Mucosa-associated lymphoid tissue lymphoma translocation protein 1 (MALT1, Homo sapiens, UniProt Q9UDY8)", "effect on": "enzyme activity", "mode": "inhibitor", "IC50 [µM]": "> 100"}
{"Compound": "CCn1cnc2c([C@@](O)(CC)c3ccc(C(F)(F)F)nc3)n(C)nc2c1=O", "target": "PFF0160c", "effect on": "enzyme activity", "mode": "inhibitor", "IC50 [µM]": 0.056}
{"Compound": "Oc1ccc(C2=CCN(CC3CC34CC4)CC2)cc1 (stereo not shown)", "target": "HTR2A", "effect on": "calcium signal", "mode": "antagonist", "IC50 [µM]": 6.23}
{"Compound": "CNC(=O)c1ccc(-c2cnn3ccc(C(=O)N(C)c4ccc(Cl)c(C(=O)O)c4)cc23)cc1", "target": "Thromboxane A2 receptor (TBXA2R, Homo sapiens, UniProt P21731)", "effect on": "cell-free assay", "IC50 [µM]": "> 30"}
{"Compound": "Cn1nc2c(=O)n(C3CC3)ccc2c1[C@](O)(c1ccc(C(F)(F)F)c(C#N)c1)C1CC1", "target": "PFF0160c", "effect on": "enzyme activity", "mode": "inhibitor", "IC50 [µM]": 0.02}
{"Compound": "CC(C)N(CCc1c[nH]c2cccc(OC(=O)CCCC(=O)O)c12)C(C)C", "target": "HTR2A", "effect on": "ligand displacement", "technique": "radioligand", "IC50 [µM]": 5.7}
